Screening data as filed in PubChem.
Compounds with a hit are over-represented: about 2.3% of the library has one in this group of screens.
TRPC4 block: inhibitors of mouse TRPC4 channel | Q9QUQ5 | HEK293 TRPC4beta/mu-opioid, DAMGO-evoked Fluo4 calcium flux; hits give low values | B-score at 10 µM | actives 0.39% (n = 300,000) | AID 2247;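 active = B-score over 3 SD under the library average, no early fluorescence shift, positive overall ratio signal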
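Assay system: HEK293 cells with stable TRPC4beta plus mu-opioid receptor expression. Dosing: single dose. Measured by: Fluo4 Ca2+ flux fluorescence. Also added: DAMGO in two steps, submaximal then maximal. Read-out: B score from integrated Fluo4 fluorescence ratio.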
TRPC6 activator: activators of mouse TRPC6 channel | HEK293-TRPC6 membrane potential dye fluorescence; hits give high values | AID 2550 | actives 0.13% (n = 310,000) | B-score at 10 µM;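 active = B-score of the integrated fluorescence ratio above library mean plus 3 SD, and starting fluorescence ratio within library mean plus 5 SD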;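 also: higher score means more depolarization so channel activation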
Target sequence (Q61143 whole entry, looked up): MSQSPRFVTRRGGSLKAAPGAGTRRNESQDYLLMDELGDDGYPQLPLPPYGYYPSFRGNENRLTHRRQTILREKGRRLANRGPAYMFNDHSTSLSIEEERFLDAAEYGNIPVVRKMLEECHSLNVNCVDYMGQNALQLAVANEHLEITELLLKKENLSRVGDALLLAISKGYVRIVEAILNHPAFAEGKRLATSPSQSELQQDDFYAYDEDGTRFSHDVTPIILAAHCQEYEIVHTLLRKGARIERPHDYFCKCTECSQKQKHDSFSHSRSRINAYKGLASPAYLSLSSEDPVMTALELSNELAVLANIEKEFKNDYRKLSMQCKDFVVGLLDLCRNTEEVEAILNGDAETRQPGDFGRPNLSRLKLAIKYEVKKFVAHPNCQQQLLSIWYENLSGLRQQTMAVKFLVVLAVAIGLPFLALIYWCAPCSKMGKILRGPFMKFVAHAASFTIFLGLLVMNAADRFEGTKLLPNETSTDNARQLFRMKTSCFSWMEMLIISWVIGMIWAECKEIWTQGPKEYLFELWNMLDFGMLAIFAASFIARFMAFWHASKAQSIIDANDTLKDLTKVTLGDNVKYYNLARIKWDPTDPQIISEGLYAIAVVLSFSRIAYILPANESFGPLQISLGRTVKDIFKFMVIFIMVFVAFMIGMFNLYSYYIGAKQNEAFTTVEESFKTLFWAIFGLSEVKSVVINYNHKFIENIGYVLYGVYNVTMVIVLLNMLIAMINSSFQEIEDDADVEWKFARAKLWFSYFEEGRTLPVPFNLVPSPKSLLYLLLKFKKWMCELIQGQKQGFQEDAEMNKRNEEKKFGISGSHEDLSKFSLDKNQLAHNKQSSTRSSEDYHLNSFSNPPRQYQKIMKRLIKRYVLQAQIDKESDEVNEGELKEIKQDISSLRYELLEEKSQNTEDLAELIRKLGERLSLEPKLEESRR
TRPC4 act: opens the mouse TRPC4 cation channel; HEK293 TRPC4beta/mu-opioid, Fluo4 calcium fluorescence; hits give high values; actives 0.49% (n = 310,000); B-score at 10 µM; Q9QUQ5;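 active = B-score above 5 SD of library B-scores, and initial fluorescence ratio not above library mean plus 5 SD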;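 also: positive B-score marks a calcium rise read as TRPC4 activation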
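Incubation: 45 min room-temperature Fluo4 loading, 110 s read / System: HEK293 cells stably co-expressing mouse TRPC4beta and mu-opioid receptor / Signal: Fluo4 fluorescence, kinetic / Control set: buffer (low) and maximal DAMGO (high) / Measure: integrated baseline-normalised fluorescence ratio, converted to per-well B score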
TRPC4 potent: allosterically enhances the mouse TRPC4 cation channel | HEK293 TRPC4beta/mu-opioid, DAMGO EC20, Fluo-4 Ca2+ flux; hits give high values | B-score at 10 µM | actives 0.42% (n = 310,000) | AID 2227;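 active = B-score of calcium response area above 5 SD of library B-scores, with initial fluorescence ratio within 5 SD of library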
TRPC6 inh: inhibitors of mouse TRPC6 channel; actives 1.1% (n = 310,000); HEK293-TRPC6, membrane potential dye, ACh-evoked depolarization; hits give low values; Q61143; B-score at 10 µM;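 active = B-score under library mean minus 3 SD, initial fluorescence not abnormally high, positive integrated signal ratio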;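 also: B-score derived from integrated fluorescence ratio over the kinetic read; more negative B-score means stronger inhibition of depolarization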
Numbers stand for hits; - = inactive.

SMILES	TRPC4 block	TRPC6 activator	TRPC4 act	TRPC4 potent	TRPC6 inh
O=C(COc1ccc(-c2ccccc2)cc1)N1CCN(S(=O)(=O)Cc2ccccc2)CC1	-	-	-	-	-
CCOC(=O)C1=C(C)N(c2ccccc2)C(=O)NC1c1cccc([N+](=O)[O-])c1 (centres undefined)	-	-	-	15	-
Cc1ccccc1C(=O)NNC(=S)NC(=O)c1ccc(Cl)cc1Cl	-	-	249	-	-
O=C(NCC(=O)N(CCN1CCOCC1)C(C(=O)NC1CCCC1)c1ccccc1)c1cccs1 (centres undefined)	-	-	-	-	-
CCOP(=O)(OCC)C1NC(=O)N(c2ccccc2)C1=O (centres undefined)	-	-	-	-	-
COc1ccc(N2CCN(S(=O)(=O)CCNC(=O)/C=C/c3ccccc3)CC2)cc1	-	-	-	-	-
COc1ccc(-c2csc(NC(=O)CCN3C(=O)C4CC=CCC4C3=O)n2)cc1OC (centres undefined)	-	-	-	-	-
Cc1c(C(=O)OC(C)C)sc(N)c1C(=O)OC(C)C	-	-	-	-	-
Cc1ccc(SCC(=O)OC(C)C(=O)NCc2ccccc2)cc1 (centres undefined)	-	-	-	-	-
O=C(c1ccc2c(=O)n3c(nc2c1)CCCCC3)N1CCN(c2ccccc2)CC1	-	-	-	-	-
O=C(Cn1nnc(-c2ccc(CN3CCOCC3)cc2)n1)N(c1ccccc1)c1ccccc1	-	-	-	-	-
COc1cc2c(cc1OC)CN(Cc1cc(=O)n3c(-c4ccccc4)csc3n1)CC2	-	-	122	-	-
COc1cc(CNC2CCCC2)cc(Cl)c1OCc1ccc(F)cc1	-7	-	-	-	-
CCc1cc(=O)oc2cc(C)cc(OC(C)C(=O)NC(Cc3c[nH]c4ccc(O)cc34)C(=O)O)c12 (centres undefined)	-	-	-	-	-
COc1ccc(CCNC(=O)CO/N=C/c2cc3c(cc2Br)OCO3)cc1OC	-	-	-	-	-
CC(C)c1c(O)nc(SCC(=O)N2CCCCC2)[nH]c1=O	-	-	-	10	-
COc1ccc(C2C(C(=O)c3ccco3)=C(O)C(=O)N2CC2CCCO2)cc1OC (centres undefined)	-	-	-	-	-
COc1ccc2sc(N(CCCN(C)C)C(=O)c3ccc(S(=O)(=O)N(C)Cc4ccccc4)cc3)nc2c1	-	-	-	-	-
S=C(Nc1cccc(Cl)c1)N(CCCN1CCCC1)Cc1cccn1Cc1ccc(Cl)cc1	-	-	-	-	-
CCCCN(C(=O)CSc1nnc(Nc2ccccc2)s1)c1c(N)n(CCC)c(=O)[nH]c1=O	-	-	-	-	-
CCCN(CCC)CCCNC(=O)C1CCC(CNS(=O)(=O)c2cccc3nsnc23)CC1 (centres undefined)	-	-	103	-	-
CCN1CCN(c2ccc(S(=O)(=O)N3CCCCC3)cc2NC(=O)c2cccc(OC(F)F)c2)CC1	-	-	-	19	-
CCOc1ccccc1NC(=O)CCCNC(=O)c1ccc(Cl)cc1	-	-	-	-	-
Cc1ccc(C(=O)N/C(=C\c2ccco2)C(=O)N2CCCCC2)cc1	-	-	-	-	-
Cn1c(-c2cccc3ccccc23)n[nH]c1=S	-	-	102	-	-
SMILES	TRPC4 block	TRPC6 activator	TRPC4 act	TRPC4 potent	TRPC6 inh
COc1ccc(C(CNC(=O)Cc2ccc3ccccc3c2)N(C)C)cc1 (centres undefined)	-6	-	135	-	-
Cc1ccc2nc(N(CCCN(C)C)C(=O)c3sc4ccccc4c3Cl)sc2c1	-	-	-	10	-
CN1CCCC(OC(=O)c2cc(Cl)ccc2Cl)C1 (centres undefined)	-	-	65	13	-
CCn1c(N2CCN(S(=O)(=O)c3ccccc3)CC2)nc2ccccc21	-	-	-	-	-
COc1ccc(CNC(=O)Cc2cccs2)cc1	-	-	-	-	-
CNC(=S)NNC(=O)c1cccn(Cc2cccc(Cl)c2)c1=O	-	-	-	13	-
CCN1CC2=C(OC(N)=C(C#N)C2c2cccs2)/C(=C/c2cccs2)C1 (centres undefined)	-	-	-	12	-
CNC(=S)N/N=C/c1cn(Cc2ccc(F)cc2)c2ccccc12	-	-	-	11	-
COc1ccc(Cl)cc1C(=O)NCCN(C)C	-	-	-	28	-
CN(C)CCCNc1nc(N)c([N+](=O)[O-])c(NC2CCCCC2)n1	-	-	-	-	-
O=S(=O)(Nc1cc2nc3ccccc3nc2n1Cc1ccccc1)c1ccc(Cl)cc1	-	26	-	-	-
CC(=O)Nc1ccc(Nc2cc(C)nc3ccccc23)cc1	-	-	-	-	-
CNc1nc(-c2ccc3c(c2)CCN3C(=O)CC(C)(C)C)c(C)s1	-	-	-	-	-
C/C(=N\NC(=O)CCCC(=O)O)c1c(-c2ccccc2)c2cc(Cl)ccc2[nH]c1=O	-	-	-	-	-
COC(=O)c1ccc(COC(=O)CCc2nc(-c3ccccc3)c(-c3ccccc3)o2)cc1	-	-	-	-	-
CCCCNc1c(-c2ccc(SC(C)CC)c(OC)c2)nc2ccc(C)cn12 (centres undefined)	-6	-	-	-	-
O=C(COc1cccc2ccccc12)N/N=C/c1ccccc1OCc1ccc(C(=O)O)cc1	-5	-	-	-	-
COCc1c(C#N)c(NCCc2ccccc2)nc(C)c1[N+](=O)[O-]	-	-	-	-	-
CCc1nc2ccccc2c(C(=O)Nc2ccc(C)cc2)c1C	-	-	-	-	-
O=C(OCC1CCNCC1)c1ccc2c(c1)OCO2	-	-	62	-	-
CCSc1nc2c(c(=O)n1Cc1ccccc1)SC(C)C2 (centres undefined)	-6	-	-	-	-
Cc1cc(NC(=O)Nc2ccccc2)n(C(C)(C)C)n1	-	-	-	-	-
Brc1ccccc1OCCCN1CCCC1	-	-	-	-	-
COc1cc(/C=C2/C(=O)N(c3ccc(C(=O)O)cc3)N=C2C)cc(OC)c1O	-	-	-	-	-
CCOC(=O)c1c(NC(=O)C2CCCO2)sc(C)c1C (centres undefined)	-	-	-	-	-
SMILES	TRPC4 block	TRPC6 activator	TRPC4 act	TRPC4 potent	TRPC6 inh
Cc1ccc(NS(=O)(=O)c2cccc3nsnc23)cc1[N+](=O)[O-]	-	-	-	-	-
CCN(C(=O)c1nn(-c2ccc(OC)cc2)c(=O)c2c1c1ccccc1n2C)c1ccc(OC)cc1	-	-	-	-	-
CCOC(=O)CSc1cc(CSc2ccccc2)nc(-c2ccccc2)n1	-	-	-	-	-
CCCc1cc(=O)oc2cc(C)cc(OCC(=O)NCCCN3CCCC3=O)c12	-	-	-	-	-
Cc1ccc(C)c(-c2ccc(=O)n(Cc3ccc(F)cc3Cl)n2)c1	-	-	-	13	-
Cc1oc(-c2ccc(Cl)cc2)nc1CSCC(=O)NC1CCN(Cc2ccccc2)CC1	-	-	-	12	-
CN(C)CCCN(C(=O)c1ccc(S(=O)(=O)N2CCc3ccccc32)cc1)c1nc2ccc(F)cc2s1	-	-	111	-	-
CN(C)S(=O)(=O)N1CCCN(S(=O)(=O)N(C)C)CC1	-	-	-	-	-
Cc1oc(C(C)(C)C)cc1C(=O)N1CCN(c2ncccc2C(F)(F)F)CC1	-	-	-	11	-
CN1CCN(CCOc2cccc(Cl)c2)CC1	-	-	-	14	-
Cc1cc(C)c2nc(C)cc(N/N=C/c3ccc(O)cc3)c2c1	-6	-	-	-	-
CCN1CCN(c2c(S(=O)(=O)c3ccc(C)c(C)c3)cnc3ccc(F)cc23)CC1	-	-	61	-	-
